One block for each compound: values may come before it.
Experiments:
[1] = molecular target: Mitogen-activated protein kinase kinase kinase kinase 4 (Homo sapiens) (UniProt O95819); assay: Inhibition of human recombinant HGK at 500 nM in presence of ATP by radiometric assay relative to control
[2] = molecular target: Cyclin-dependent kinase 6 (Homo sapiens) (UniProt Q00534); assay: Inhibition of human recombinant CDK6 at 500 nM in presence of ATP by radiometric assay relative to control
[3] = molecular target: Dual specificity protein kinase CLK4 (Homo sapiens) (UniProt Q9HAZ1); assay: Inhibition of human recombinant CLK4 at 500 nM related to control ULK1
[4] = molecular target: Platelet-derived growth factor receptor alpha (Homo sapiens) (UniProt P16234); assay: Inhibition of human recombinant PDGFRa at 40 nM in presence of ATP by radiometric assay relative to control
[5] = species on record: Homo sapiens; assay: Inhibition of human recombinant KHS1 at 40 nM in presence of ATP by radiometric assay relative to control
[6] = molecular target: Dual specificity tyrosine-phosphorylation-regulated kinase 1B (Homo sapiens) (UniProt Q9Y463); assay: Inhibition of human recombinant DYRK1B at 40 nM related to control ULK1
[7] = molecular target: T1, Activin receptor type-1 (Homo sapiens) (UniProt Q04771); assay: Inhibition of human recombinant ALK2 at 40 nM related to control ULK1
T1 sequence (whole entry): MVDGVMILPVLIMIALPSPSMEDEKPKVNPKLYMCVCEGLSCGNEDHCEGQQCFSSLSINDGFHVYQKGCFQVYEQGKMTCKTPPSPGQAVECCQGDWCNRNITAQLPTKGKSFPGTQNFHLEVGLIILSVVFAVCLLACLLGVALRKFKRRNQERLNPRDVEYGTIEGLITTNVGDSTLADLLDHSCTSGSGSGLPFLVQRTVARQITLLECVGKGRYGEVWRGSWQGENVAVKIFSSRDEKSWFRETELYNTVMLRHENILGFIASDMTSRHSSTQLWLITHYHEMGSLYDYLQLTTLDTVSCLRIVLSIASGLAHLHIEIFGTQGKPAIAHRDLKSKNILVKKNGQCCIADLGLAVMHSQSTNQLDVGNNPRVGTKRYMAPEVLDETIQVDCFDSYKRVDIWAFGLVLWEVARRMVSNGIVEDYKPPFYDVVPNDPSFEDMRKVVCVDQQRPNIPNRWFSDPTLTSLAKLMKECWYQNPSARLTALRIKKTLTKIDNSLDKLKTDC
Method in brief: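 Radiometric activity assays in a panel of 327 human recombinant kinases, each run in duplicate at one inhibitor concentration. Activity remaining is expressed as percent of vehicle control, and percent inhibition is calculated as 100% minus percent activity remaining.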

[8] = molecular target: Cyclin-dependent kinase-like 3 (Homo sapiens) (UniProt Q8IVW4); assay: Inhibition of human recombinant CDKL3 at 40 nM related to control ULK1
[9] = molecular target: T2, Inhibitor of nuclear factor kappa-B kinase subunit epsilon (Homo sapiens) (UniProt Q14164); assay: Inhibition of human recombinant IKKe at 40 nM in presence of ATP by radiometric assay relative to control
T2 sequence (whole entry): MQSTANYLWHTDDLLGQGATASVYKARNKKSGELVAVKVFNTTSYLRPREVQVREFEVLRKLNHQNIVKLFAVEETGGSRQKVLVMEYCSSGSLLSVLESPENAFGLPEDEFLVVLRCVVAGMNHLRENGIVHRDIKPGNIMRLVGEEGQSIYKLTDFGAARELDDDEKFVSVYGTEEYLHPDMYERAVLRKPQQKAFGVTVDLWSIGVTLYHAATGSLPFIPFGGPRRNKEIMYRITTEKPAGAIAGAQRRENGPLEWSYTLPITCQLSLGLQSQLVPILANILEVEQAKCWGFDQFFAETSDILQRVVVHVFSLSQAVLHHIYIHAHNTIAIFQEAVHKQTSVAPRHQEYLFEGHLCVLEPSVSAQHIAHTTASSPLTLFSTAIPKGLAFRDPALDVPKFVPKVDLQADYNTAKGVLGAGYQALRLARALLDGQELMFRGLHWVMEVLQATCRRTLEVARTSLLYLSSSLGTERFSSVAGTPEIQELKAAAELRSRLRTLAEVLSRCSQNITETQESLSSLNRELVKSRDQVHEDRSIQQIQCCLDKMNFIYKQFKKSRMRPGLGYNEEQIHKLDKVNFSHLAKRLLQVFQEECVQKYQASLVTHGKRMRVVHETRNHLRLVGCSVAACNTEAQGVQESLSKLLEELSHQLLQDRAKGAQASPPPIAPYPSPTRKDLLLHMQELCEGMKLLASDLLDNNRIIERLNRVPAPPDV

[10] = molecular target: Serine/threonine-protein kinase SIK1 (Homo sapiens) (UniProt P57059); assay: Inhibition of human recombinant SIK at 15 nM related to control ULK1
[11] = molecular target: T3, Serine/threonine-protein kinase ULK2 (Homo sapiens) (UniProt Q8IYT8); assay: Inhibition of human recombinant ULK2 at 15 nM related to control ULK1
T3 sequence (whole entry): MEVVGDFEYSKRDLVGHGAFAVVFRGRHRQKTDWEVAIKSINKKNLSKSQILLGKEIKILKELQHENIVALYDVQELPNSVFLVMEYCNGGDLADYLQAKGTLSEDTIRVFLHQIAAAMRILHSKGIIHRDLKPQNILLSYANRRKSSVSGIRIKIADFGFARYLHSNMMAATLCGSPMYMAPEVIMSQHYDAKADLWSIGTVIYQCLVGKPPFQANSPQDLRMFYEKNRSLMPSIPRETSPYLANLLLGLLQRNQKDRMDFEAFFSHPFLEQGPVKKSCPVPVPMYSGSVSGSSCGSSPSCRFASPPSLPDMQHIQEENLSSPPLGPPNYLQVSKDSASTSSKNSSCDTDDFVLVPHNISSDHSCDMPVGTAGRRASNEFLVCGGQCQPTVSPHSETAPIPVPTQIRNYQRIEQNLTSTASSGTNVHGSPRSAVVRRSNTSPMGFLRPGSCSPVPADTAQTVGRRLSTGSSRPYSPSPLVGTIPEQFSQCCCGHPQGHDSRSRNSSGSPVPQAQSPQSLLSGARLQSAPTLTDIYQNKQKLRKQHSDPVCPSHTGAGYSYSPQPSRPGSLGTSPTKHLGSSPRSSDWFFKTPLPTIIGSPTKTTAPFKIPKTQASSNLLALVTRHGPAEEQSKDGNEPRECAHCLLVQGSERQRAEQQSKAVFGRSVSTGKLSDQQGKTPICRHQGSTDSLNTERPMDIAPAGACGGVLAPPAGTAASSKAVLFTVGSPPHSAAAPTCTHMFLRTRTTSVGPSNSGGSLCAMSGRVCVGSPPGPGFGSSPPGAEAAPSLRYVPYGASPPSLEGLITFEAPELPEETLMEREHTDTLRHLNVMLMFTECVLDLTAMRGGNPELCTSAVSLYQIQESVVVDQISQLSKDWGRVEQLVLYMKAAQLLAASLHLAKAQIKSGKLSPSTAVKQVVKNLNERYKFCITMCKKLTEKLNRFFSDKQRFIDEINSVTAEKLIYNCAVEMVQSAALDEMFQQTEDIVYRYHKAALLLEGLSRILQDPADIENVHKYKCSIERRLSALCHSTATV

Sequence of Platelet-derived growth factor receptor alpha (Homo sapiens) (P16234 whole entry): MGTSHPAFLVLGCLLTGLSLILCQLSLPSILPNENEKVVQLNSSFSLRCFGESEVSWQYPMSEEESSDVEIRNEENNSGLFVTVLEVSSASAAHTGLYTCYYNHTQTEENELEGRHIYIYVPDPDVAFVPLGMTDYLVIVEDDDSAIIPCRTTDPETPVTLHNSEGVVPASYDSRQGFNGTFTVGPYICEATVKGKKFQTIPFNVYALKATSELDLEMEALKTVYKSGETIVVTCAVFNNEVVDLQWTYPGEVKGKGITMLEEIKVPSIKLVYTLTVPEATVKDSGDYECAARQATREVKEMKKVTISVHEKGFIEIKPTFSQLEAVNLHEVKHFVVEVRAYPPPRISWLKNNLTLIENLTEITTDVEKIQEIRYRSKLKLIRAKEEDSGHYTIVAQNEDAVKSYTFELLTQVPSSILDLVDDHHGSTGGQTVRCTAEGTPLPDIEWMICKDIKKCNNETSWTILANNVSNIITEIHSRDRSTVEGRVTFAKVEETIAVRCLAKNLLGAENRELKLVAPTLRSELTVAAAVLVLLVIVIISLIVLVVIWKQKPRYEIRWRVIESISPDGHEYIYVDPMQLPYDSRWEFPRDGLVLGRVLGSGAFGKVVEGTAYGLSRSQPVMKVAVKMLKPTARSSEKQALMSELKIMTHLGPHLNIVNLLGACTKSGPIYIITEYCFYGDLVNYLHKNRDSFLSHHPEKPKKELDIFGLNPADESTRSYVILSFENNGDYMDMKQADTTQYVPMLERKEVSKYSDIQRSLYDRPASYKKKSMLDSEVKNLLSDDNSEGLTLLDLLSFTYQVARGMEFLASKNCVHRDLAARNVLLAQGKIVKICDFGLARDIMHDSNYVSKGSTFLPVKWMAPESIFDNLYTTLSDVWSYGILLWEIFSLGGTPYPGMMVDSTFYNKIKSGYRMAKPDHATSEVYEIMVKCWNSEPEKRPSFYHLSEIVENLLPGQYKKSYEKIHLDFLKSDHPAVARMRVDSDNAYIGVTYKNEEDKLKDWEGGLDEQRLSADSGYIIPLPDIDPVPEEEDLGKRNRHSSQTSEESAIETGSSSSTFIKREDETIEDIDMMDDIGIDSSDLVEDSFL
Sequence of Serine/threonine-protein kinase SIK1 (Homo sapiens) (P57059 whole entry): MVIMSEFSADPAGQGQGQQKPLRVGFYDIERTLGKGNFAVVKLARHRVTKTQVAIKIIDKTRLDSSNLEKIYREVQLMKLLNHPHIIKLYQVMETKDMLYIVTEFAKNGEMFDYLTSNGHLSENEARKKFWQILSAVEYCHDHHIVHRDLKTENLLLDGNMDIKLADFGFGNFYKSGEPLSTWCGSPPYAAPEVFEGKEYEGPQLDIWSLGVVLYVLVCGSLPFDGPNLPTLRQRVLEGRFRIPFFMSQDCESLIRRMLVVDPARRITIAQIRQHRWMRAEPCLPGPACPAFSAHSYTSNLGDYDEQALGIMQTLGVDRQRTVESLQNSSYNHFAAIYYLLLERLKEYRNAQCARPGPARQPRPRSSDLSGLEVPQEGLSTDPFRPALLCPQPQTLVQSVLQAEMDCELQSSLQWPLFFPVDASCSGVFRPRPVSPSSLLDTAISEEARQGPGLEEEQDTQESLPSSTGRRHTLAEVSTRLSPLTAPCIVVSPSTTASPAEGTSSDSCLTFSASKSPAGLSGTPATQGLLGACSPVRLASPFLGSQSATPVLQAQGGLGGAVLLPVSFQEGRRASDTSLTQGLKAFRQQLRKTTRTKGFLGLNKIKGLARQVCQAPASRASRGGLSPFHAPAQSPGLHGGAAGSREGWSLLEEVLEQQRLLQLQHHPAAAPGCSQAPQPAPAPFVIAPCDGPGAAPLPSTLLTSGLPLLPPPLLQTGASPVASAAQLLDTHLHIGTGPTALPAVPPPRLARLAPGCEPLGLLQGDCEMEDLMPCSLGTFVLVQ
Sequence of Dual specificity protein kinase CLK4 (Homo sapiens) (Q9HAZ1 whole entry, looked up): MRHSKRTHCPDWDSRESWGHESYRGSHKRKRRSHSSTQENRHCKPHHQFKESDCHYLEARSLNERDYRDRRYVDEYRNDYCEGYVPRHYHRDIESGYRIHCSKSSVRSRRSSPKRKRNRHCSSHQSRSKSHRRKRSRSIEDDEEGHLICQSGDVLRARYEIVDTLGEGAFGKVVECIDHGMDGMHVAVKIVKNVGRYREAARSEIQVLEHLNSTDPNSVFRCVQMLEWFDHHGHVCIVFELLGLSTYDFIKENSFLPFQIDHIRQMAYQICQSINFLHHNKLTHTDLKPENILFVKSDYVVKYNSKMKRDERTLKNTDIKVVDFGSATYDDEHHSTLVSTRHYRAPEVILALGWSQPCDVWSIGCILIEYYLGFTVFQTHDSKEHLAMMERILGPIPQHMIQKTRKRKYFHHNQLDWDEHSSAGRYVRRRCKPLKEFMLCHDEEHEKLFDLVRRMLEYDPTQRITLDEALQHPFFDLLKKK
Sequence of Cyclin-dependent kinase 6 (Homo sapiens) (Q00534 whole entry): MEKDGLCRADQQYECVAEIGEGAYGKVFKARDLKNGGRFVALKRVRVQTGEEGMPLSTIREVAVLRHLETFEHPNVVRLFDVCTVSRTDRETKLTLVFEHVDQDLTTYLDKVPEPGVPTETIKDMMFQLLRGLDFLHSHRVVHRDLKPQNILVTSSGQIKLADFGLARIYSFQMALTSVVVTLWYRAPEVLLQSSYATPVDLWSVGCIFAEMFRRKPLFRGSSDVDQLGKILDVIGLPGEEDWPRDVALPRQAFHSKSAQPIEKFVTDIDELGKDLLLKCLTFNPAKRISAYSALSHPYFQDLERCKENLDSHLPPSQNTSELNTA
Sequence of Dual specificity tyrosine-phosphorylation-regulated kinase 1B (Homo sapiens) (Q9Y463 whole entry, looked up): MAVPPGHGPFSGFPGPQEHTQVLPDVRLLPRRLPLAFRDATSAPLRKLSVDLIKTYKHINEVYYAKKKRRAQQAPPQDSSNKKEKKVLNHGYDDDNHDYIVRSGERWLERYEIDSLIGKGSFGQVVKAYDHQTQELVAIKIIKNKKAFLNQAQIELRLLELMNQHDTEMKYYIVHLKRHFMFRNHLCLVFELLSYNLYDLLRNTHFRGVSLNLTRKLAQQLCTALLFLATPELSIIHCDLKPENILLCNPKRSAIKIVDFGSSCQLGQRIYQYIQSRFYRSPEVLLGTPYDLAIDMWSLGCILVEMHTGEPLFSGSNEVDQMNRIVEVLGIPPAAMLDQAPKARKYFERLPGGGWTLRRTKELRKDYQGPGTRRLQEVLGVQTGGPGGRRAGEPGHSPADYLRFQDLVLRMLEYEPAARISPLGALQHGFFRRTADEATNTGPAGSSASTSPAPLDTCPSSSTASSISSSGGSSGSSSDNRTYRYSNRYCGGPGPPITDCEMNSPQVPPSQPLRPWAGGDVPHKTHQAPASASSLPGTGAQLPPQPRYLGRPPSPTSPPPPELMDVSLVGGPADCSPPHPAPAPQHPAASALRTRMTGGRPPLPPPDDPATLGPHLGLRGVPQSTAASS
Sequence of Mitogen-activated protein kinase kinase kinase kinase 4 (Homo sapiens) (O95819 2-1239 limits assumed): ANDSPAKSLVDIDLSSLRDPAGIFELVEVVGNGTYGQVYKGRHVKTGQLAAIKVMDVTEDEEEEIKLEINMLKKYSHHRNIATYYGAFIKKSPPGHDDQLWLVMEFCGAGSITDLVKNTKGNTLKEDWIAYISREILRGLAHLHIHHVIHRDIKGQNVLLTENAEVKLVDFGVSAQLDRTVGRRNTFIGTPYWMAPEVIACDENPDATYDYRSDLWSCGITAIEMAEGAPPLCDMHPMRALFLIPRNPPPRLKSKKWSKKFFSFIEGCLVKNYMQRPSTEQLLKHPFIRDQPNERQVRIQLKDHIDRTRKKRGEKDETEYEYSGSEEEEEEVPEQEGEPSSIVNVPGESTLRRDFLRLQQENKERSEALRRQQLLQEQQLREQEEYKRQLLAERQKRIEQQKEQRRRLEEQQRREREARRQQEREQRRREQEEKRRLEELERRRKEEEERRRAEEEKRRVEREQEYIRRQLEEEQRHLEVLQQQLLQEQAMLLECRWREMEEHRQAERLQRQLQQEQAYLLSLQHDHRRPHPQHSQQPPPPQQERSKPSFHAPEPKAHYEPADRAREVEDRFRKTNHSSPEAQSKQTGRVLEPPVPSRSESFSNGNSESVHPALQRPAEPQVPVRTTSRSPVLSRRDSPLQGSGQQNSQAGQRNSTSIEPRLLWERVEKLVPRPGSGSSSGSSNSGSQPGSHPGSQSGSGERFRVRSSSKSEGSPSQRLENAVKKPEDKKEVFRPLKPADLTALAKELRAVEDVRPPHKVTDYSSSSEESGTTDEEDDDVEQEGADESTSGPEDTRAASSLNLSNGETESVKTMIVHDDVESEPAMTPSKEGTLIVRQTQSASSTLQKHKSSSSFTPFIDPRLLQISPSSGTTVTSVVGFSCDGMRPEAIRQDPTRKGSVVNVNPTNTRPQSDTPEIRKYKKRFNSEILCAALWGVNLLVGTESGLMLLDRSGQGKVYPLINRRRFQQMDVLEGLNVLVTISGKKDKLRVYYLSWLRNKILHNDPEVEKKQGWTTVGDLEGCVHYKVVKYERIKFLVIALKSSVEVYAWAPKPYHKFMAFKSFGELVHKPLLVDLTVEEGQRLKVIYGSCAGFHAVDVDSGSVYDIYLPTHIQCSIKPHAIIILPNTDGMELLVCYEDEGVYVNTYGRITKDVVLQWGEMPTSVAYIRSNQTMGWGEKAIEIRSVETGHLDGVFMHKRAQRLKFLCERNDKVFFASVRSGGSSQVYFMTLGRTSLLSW

inhibition [1]: 0%
inhibition [2]: 0%
fold change (FC) [3]: 0.11
Structure (SMILES): CNC(=O)c1ccccc1Oc1nc(Nc2cc(OC)c(OC)c(OC)c2)ncc1Br

inhibition [4]: 0%
inhibition [5]: 0%
fold change (FC) [6]: 0.42
fold change (FC) [7]: 0.77
fold change (FC) [8]: 0.53
inhibition [9]: 30%
Structure (SMILES): O=C(N[C@@H](C1CC1)C(F)(F)F)c1cc(-c2cnn3cc(-c4ccc(F)cc4)cnc23)cs1

fold change (FC) [10]: 0.84
fold change (FC) [11]: 0.83
Structure (SMILES): CC(C)[C@H](NC(=O)c1cc(-c2cnn3cc(-c4ccc(OCCN5CCCCC5)cc4)cnc23)cs1)C(F)(F)F
